High-throughput results (PubChem)
Most compounds without a hit are left out; they make up all but 3.7% or so of the library.
KCNK3 block = human KCNK3 channel inhibition, primary screen; CHO-KCNK3 thallium flux, FluxOR fluorescence; hits give low values; B-score at 10 µM; hit rate 0.84% among 340,000; AID 602410;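 active = B-score under library mean minus 4 SD, starting fluorescence ratio at most library mean plus 5 SD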;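 note: more negative B-score means stronger inhibition of thallium flux through KCNK3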
Target sequence (O14649 whole entry, looked up): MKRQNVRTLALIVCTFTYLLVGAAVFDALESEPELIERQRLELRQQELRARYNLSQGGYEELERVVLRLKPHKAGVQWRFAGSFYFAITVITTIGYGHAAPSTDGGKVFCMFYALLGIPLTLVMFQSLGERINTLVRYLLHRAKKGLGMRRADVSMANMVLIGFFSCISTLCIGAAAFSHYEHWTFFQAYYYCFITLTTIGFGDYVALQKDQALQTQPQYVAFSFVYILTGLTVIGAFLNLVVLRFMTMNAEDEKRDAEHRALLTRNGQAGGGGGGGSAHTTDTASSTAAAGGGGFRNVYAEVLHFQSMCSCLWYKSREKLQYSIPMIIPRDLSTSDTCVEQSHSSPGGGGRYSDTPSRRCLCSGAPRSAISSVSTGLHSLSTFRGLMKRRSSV
KCNQ1 act = human KCNQ1 channel potentiation or activation | P51787 | CHO-K1 KCNQ1, thallium flux FluxOR fluorescence; hits give high values | B-score at 10 µM | hit rate 0.35% among 310,000 | AID 2648;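 active = fluorescence ratio B-score, a plate-corrected score, at least three library SD, with initial intensity B-score within 5 SD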
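System: Stable KCNQ1 CHO-K1 line | Incubation: 90 min dye loading and 20 min compound exposure, both at room temperature | Measure: Ratio B score | Medium: Assay buffer for compound exposure, DMSO matched across wells | Compound dosing: Single-concentration screen | Probe or stimulus: K+/Tl+ depolarizing stimulus | Measured by: Kinetic FluxOR fluorescence, 10 s baseline plus 110 s post-stimulus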
KCNK9 inh = inhibitors of human KCNK9 two-pore domain potassium channel. AID 488922. B-score at 10 µM. hit rate 1.2% among 310,000. HEK293 KCNK9, FluxOR thallium flux fluorescence; hits give low values;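 active = ratio B-score over 3 SD below the library mean, with starting fluorescence within 5 SD of its mean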;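 note: negative B-score means less thallium flux so channel inhibition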
KCNQ1 inh = inhibitors of human KCNQ1 potassium channel; P51787; CHO-K1 KCNQ1, FluxOR thallium flux fluorescence; hits give high values; B-score at 10 µM; hit rate 1.3% among 310,000;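 active = compounds whose thallium flux B-score, printed positive for inhibition, exceeds three library SD while starting fluorescence stays within three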;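 note: channel opened by potassium depolarization with thallium stimulus after 20 min compound exposure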
hERG rescue = hERG (human) protection from proarrhythmic block; activation (rescue from dofetilide block), less the hit threshold, % at 10 µM; Q12809; hit rate 0.51% among 310,000; CHO-hERG, FluxOR thallium flux, dofetilide IC70 present;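 active = activation above the mean of controls blocked by dofetilide plus 5 SD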;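 note: thallium influx through hERG after potassium depolarization seen as dye fluorescence rise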
Kir21 inh = Kir2.1 (mouse) channel inhibition; P35561; HEK293-Kir2.1, FluxOR thallium flux fluorescence; hits give low values; B-score at 10 µM; hit rate 0.85% among 310,000; AID 1672;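 active = fluorescence ratio B-score at or below minus 3 SD of library scores, with starting-brightness B-score within 2 SD, cut at about -4.2 in these data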;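 note: channel flux triggered by added potassium and thallium sulfate stimulus; B-score of peak minus minimum fluorescence over baseline after thallium stimulus; more negative B-score means stronger Kir2.1 block with less thallium influx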
* hit, by the source's call; i = inactive; / = not tested or not shown.

SMILES	KCNK3 block	KCNQ1 act	KCNK9 inh	KCNQ1 inh	hERG rescue	Kir21 inh
Cc1cc(NC(=O)CSc2nc3c(C)c(C)ccc3cc2C)no1	i	i	i	i	-1	-0.2
CC(=O)Nc1ccc(NC2=C(Cl)C(=O)c3ccccc3C2=O)cc1	/	i	i	12*	-10	0.69
O=CC1=C(c2ccccc2)Oc2ccccc2O1	i	i	i	6*	-9	-7.6*
CC[C@H]1C=C[C@@H](C(C(=O)OC)C(=O)OC)CN1C(C)=O	i	/	/	/	/	/
CCn1nc(C(=O)OCC(=O)c2ccc(F)cc2)c2ccccc2c1=O	i	i	i	i	-2	0.38
Cc1cc(C)c(S(=O)(=O)c2ccccc2)c(OC(=O)c2c(Cl)cccc2Cl)n1	i	i	-7.2*	i	-7	-0.21
CCN1C(=O)[C@H]2[C@@H](c3ccc(-c4ccc(OC)cc4)c(OC)c3)N[C@@](CC(C)C)(C(=O)OC)[C@H]2C1=O	i	/	/	/	/	/
COc1ccc(S(=O)(=O)N(C)c2ccc(C(=O)NCc3ccco3)cc2)cc1OC	i	i	i	i	-9	-1.3
Cc1ccccc1OCCNc1cc(N2CCNCC2)ccc1[N+](=O)[O-]	/	i	i	i	-23	-8.1*
COc1ccc(C2=CCCC2)c(OC)c1	i	/	/	/	/	/
COc1ccc(/C=C/c2n[nH]c(=O)c(C#N)c2C)cc1	i	i	i	i	-3	0.6
O=C(N/N=C/c1cccnc1)c1cc(Br)ccc1O	i	i	i	i	-2	-0.84
Cc1ccc(CNC(=O)C2CCC(=O)N2Cc2ccc(C)cc2)cc1 (configuration not stated)	i	i	i	i	-4	-0.2
CCc1c(C)nc2cc(-c3ccc(OC)c(OC)c3)nn2c1NCC1CC1	i	i	-6.7*	i	-28	0.82
O=S(=O)(NCCc1ccccc1)c1ccc(Br)s1	i	i	i	i	-6	-4.2*
Cc1cc(NC(=O)c2ccc(Cn3nc(C)c(Br)c3C)o2)no1	i	i	i	i	0	0.14
Cc1ccc(S(=O)(=O)NC(CC(C)C)C(=O)Oc2ccc3c4c(c(=O)oc3c2)CCC4)cc1 (configuration not stated)	i	i	i	6*	-7	-0.15
S=c1[nH]cnc2sc(-c3ccccc3)cc12	i	132*	i	i	19*	1.4
Cc1ccccc1NCC(=O)N/N=C/C(Br)=C/c1ccccc1	i	i	i	i	1	0.99
Cc1ccc(NC(=O)c2ccccc2OCC(=O)Nc2ccccc2F)cc1S(=O)(=O)N(C)C	-9.6*	/	/	/	/	/
COc1ccc(CC(=O)Nc2cc(S(C)(=O)=O)ccc2Cl)cc1S(=O)(=O)N1CCOCC1	i	/	/	/	/	/
CCOC(=O)c1c(C)[nH]c(C(=O)CN(C)CC(=O)Nc2ccccc2C(F)(F)F)c1C	-8.8*	/	/	/	/	/
CCCCn1c(=N)n(CCOc2ccc(C)cc2)c2ccccc21	i	i	i	i	-11	-4.6*
CCOc1ccc(NC(=O)CSc2nnnn2C2CC2)cc1S(=O)(=O)N1CCCC1	i	/	/	/	/	/
Cc1ccc(S(=O)(=O)n2c(CN3CCCC(C)C3)nc3ccccc32)cc1 (configuration not stated)	i	i	-7.5*	i	-1	0.41
SMILES	KCNK3 block	KCNQ1 act	KCNK9 inh	KCNQ1 inh	hERG rescue	Kir21 inh
CSc1ccccc1OC1CCN(Cc2ccccc2)CC1	i	i	i	i	-5	-13*
Cc1ccc(NC(=O)c2cccs2)cc1S(=O)(=O)Nc1cccc(Cl)c1	i	i	-7.8*	i	-9	-0.93
O=C(/C(=N\O)n1cncn1)c1ccc(Cl)cc1Cl	i	i	i	i	-13	-0.37
O=C1CN(N=Cc2ccco2)C(=O)N1	i	/	/	/	/	/
O=C(Nc1cccc(Cl)c1)Nc1nc(-c2ccc(Cl)cc2)cs1	i	i	i	8*	-8	-1.2
Nc1ccc(C23CC4CC(CC(CO)(C4)C2)C3)cc1	i	i	i	i	-8	-0.02
O=C1CCCC2=C1C(c1ccccc1)C1C(=O)c3ccccc3C1=N2 (configuration not stated)	i	i	i	i	-2	-0.12
COc1ccc(CCNC(=O)CSc2nc(-c3ccco3)cc(C(F)(F)F)n2)cc1	i	i	i	i	-2	-1.2
CCC(=O)N1N=C(c2ccc(NS(=O)(=O)c3ccccc3)cc2)CC1c1ccco1 (configuration not stated)	i	/	/	/	/	/
CN=C(Nc1ccc(C(=O)OC)s1)c1ccccc1	i	i	i	i	-1	0.06
CC(C)(c1ccccc1)c1ccc(OCC(O)CNC2CCN(Cc3ccccc3)CC2)cc1 (configuration not stated)	i	i	-7.5*	8*	-30	-4.9*
Cc1c(Cl)cccc1NC(=S)N1CCCN(Cc2ccccc2F)C1	i	i	i	i	-16	-1.4
COc1ccc(CCNCC2C(Oc3ccc(Cl)cc3)C(=O)N2c2ccccc2C)cc1OC (configuration not stated)	i	i	-6.8*	i	-13	0.44
CC(c1nnnn1C1CCCCC1)N(Cc1ccccc1)Cc1cccnc1 (configuration not stated)	i	i	i	i	-7	-0.67
COc1cc(/C=C2/SC(=S)N(CC(=O)O)C2=O)ccc1OCC(=O)Nc1ccc(C)c(C)c1	i	i	i	i	19*	1.2
CC(C)c1cc(Br)ccc1OCCCN1C(=O)NC(C)(C)C1=O	i	i	i	i	-17	-6.8*
Cc1ccccc1N1CCN(Cc2c[nH]c3ccccc23)CC1	i	i	i	6*	-15	-5.5*
Cc1occc1-c1nnc(SC(C)C(=O)Nc2ccccc2F)o1 (configuration not stated)	i	/	/	/	/	/
CN(C)Cc1nc2ccccc2c(=O)n1Cc1nc(-c2cccc([N+](=O)[O-])c2)cs1	i	i	-7.6*	i	-13	1.9
NNC(=O)c1ccc2nc(-c3ccc(Br)cc3)cn2c1	i	i	i	i	-13	-0.65
O=C(C1CCCN1S(=O)(=O)c1cccc2nsnc12)N1CCCCCC1 (configuration not stated)	i	i	i	i	-15	0.5
